From ChEMBL document CHEMBL1667767, “Triazole incorporated pyridazinones as a new class of antihypertensive agents: design, synthesis and in vivo screening” (2011) come the findings set out here.

The first assay concerns Rattus norvegicus. The assay can be described thus: Antihypertensive activity against methyl prednisolone acetate-induced hypertension in albino rat assessed as reduction in mean arterial pressure at 14 mg/kg, ip after 1 hr by tail-cuff method. The settings on record: route intraperitoneal. It is filed as functional, Artery. The arrangement: scale not given: the % may be the effect or the level left. An outline of the steps:
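Albino rats of 200–250 g were trained in a restrainer for 10 min daily for 1 week. Hypertension was induced by s.c. methyl prednisolone acetate at 20 mg/kg/wk for 2 weeks, with an untreated control group kept alongside. Drug was given i.p. and mean arterial BP was read 1 h later in conscious rats by CODA tail-cuff. Results are mean ± SEM, compared with the hypertensive control by ANOVA and Dunnett test.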
Regarding `CC(C)NCC(O)COc1cccc2ccccc12` (configuration not stated) [PROPRANOLOL], the Activity turned out to be 41.4%.

A further assay deals with Rattus norvegicus. In words: Antihypertensive activity against methyl prednisolone acetate-induced hypertension in albino rat assessed as reduction in mean arterial pressure at 20 mg/kg, ip after 1 hr by tail-cuff method. The format is functional, Artery. The arrangement: scale not given: the % may be the effect or the level left. The settings on record: route intraperitoneal. The procedure, abridged: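 Rats were albino, 200–250 g, and restrainer-trained for 10 min/day over 1 week. They were made hypertensive with s.c. methyl prednisolone acetate at 20 mg/kg/wk for 2 weeks. Each compound was suspended in 1% CMC and given i.p. at 20 mg/kg. Mean arterial BP was measured 1 h after dosing in conscious animals by CODA tail-cuff. Data are mean ± SEM, analysed by ANOVA and Dunnett test against the hypertensive control.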
Regarding `COc1ccc(C2=NN(c3n[nH]c(=S)n3-c3ccc(C)cc3)C(=O)CC2)cc1`, the Activity is 40.98%.
As for `Cc1ccc(-n2c(N3N=C(c4ccccc4)CCC3=O)n[nH]c2=S)cc1`, the Activity is reported as 38.83%.
The same measure, in the same setting: to `Cc1ccc(C2=NN(c3n[nH]c(=S)n3-c3ccc(C)cc3)C(=O)CC2)cc1` belongs 31.25%.
With `CCc1ccc(C2=NN(c3n[nH]c(=S)n3-c3ccccc3)C(=O)CC2)cc1`, the Activity is listed as 38.88%.
Consider `Cc1ccc(-n2c(N3N=C(c4ccc(-c5ccccc5)cc4)CCC3=O)n[nH]c2=S)cc1`, for which the Activity is given as 13.13%.
The same measure, in the same setting: to `O=C1CCC(c2ccc(-c3ccccc3)cc2)=NN1c1n[nH]c(=S)n1-c1ccc(Cl)cc1` belongs 14.37%.
`Cc1ccc(C2=NN(c3n[nH]c(=S)n3-c3ccc(Cl)cc3)C(=O)CC2)cc1`: the Activity was 41.84%.
Consider `CC(C)Cc1ccc(C2=NN(c3n[nH]c(=S)n3-c3ccc(Cl)cc3)C(=O)CC2)cc1`, for which the Activity is given as 15.85%.
Still for that read-out and setting: the same measure for `Cc1ccc(C2=NN(c3n[nH]c(=S)n3-c3ccccc3)C(=O)CC2)cc1`: 27.3%.
On to `CCc1ccc(C2=NN(c3n[nH]c(=S)n3-c3ccc(C)cc3)C(=O)CC2)cc1`, for which the Activity was 32.97%.
In the case of `O=C1CCC(c2ccc(Cl)cc2)=NN1c1n[nH]c(=S)n1-c1ccccc1`, the Activity was 12.52%.
On the same count and under the same terms, to `O=C1CCC(c2ccccc2)=NN1c1n[nH]c(=S)n1-c1ccccc1` belongs 30.01%; to `O=C1CCC(c2ccc(-c3ccccc3)cc2)=NN1c1n[nH]c(=S)n1-c1ccccc1`, 10.67%; to `O=C1CCC(c2ccccc2)=NN1c1n[nH]c(=S)n1-c1ccc(Cl)cc1`, 24.84%.
For `COc1ccc(C2=NN(c3n[nH]c(=S)n3-c3ccc(Cl)cc3)C(=O)CC2)cc1`, the Activity was found to be 16.09%.
For the compound `COc1ccc(C2=NN(c3n[nH]c(=S)n3-c3ccccc3)C(=O)CC2)cc1`, the Activity amounted to 32.48%.
With `Cc1ccc(-n2c(N3N=C(c4ccc(Cl)cc4)CCC3=O)n[nH]c2=S)cc1`, the Activity stood at 11.53%.
Still for that read-out and setting: to `O=C1CCC(c2ccc(Cl)cc2)=NN1c1n[nH]c(=S)n1-c1ccc(Cl)cc1` belongs 11.29%.
As for `CCc1ccc(C2=NN(c3n[nH]c(=S)n3-c3ccc(Cl)cc3)C(=O)CC2)cc1`, the Activity came to 42.11%.
Still for that read-out and setting: to `Cc1ccc(-n2c(N3N=C(c4ccc(CC(C)C)cc4)CCC3=O)n[nH]c2=S)cc1` belongs 12.5%; to `CC(C)Cc1ccc(C2=NN(c3n[nH]c(=S)n3-c3ccccc3)C(=O)CC2)cc1`, 30.51%.
